ChEMBL document CHEMBL4028828, “Syntheses of benzophenone-xanthone hybrid polyketides and their antibacterial activities” (2017)
≈ marks a conversion by molar mass, not a printed value. Calls of active or inactive are those of the source. The calls are words filed in the database; no cut-off is given here.

Legend:
Assay type in all cases: functional
Escherichia coli = assay: Antibacterial activity against Escherichia coli NBRC 102203 after overnight incubation by microdilution method
How it was run: (§1)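 Broth microdilution MIC, modified Eloff method. Compounds were dissolved in DMSO (under 5%) and tested in duplicate. Two-fold serial dilution followed by overnight incubation at 37 °C. MIC is the lowest concentration inhibiting growth.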

Klebsiella pneumoniae = assay: Antibacterial activity against Klebsiella pneumoniae NBRC 14940 after overnight incubation by microdilution method; how it was run: as §1
Bacillus subtilis = assay: Antibacterial activity against Bacillus subtilis NBRC 13719 after overnight incubation by microdilution method; how it was run: as §1
Staphylococcus aureus = assay: Antibacterial activity against Staphylococcus aureus NBRC 100910 after overnight incubation by microdilution method; how it was run: as §1
[1] = Bacillus subtilis, NBRC 13719, read-out: MIC
[2] = Staphylococcus aureus, NBRC 100910, read-out: MIC

Compound | MIC (Bacillus subtilis; [1]) [µM] | MIC (Staphylococcus aureus) [µM] | MIC (Staphylococcus aureus; [2]) [µM] | MIC (Bacillus subtilis) [µM] | Activity (Escherichia coli) | Activity (Klebsiella pneumoniae)
COc1cc(OC)c(C(c2ccccc2)c2c(O)cc(O)c3c(=O)c4ccccc4oc23)cc1OC (racemic) [listing 1 of 2 here] |  |  |  |  | inactive | inactive
COc1cc(OC)c(C(c2ccccc2)c2c(O)cc(O)c3c(=O)c4c(O)cc(O)cc4oc23)cc1OC (racemic) |  |  |  |  | inactive | inactive
COc1cc(OC)c(C(c2ccccc2)c2c(O)cc(O)c3c(=O)c4ccccc4oc23)cc1OC (single isomer, unassigned; (+)) [listing 1 of 2 here] |  | 10 (≈ 4.85 µg/mL) |  |  |  | 
COc1cc(OC)c(C(c2ccccc2)c2c(O)cc(O)c3c(=O)c4ccccc4oc23)cc1OC (single isomer, unassigned; (+)) [listing 2 of 2 here] |  |  |  |  | inactive | inactive
COc1cc(OC)c(C(c2ccccc2)c2c(O)cc(O)c3c(=O)c4c(O)cc(O)cc4oc23)cc1OC (single isomer, unassigned; (+)) [listing 1 of 2 here] |  |  |  |  | inactive | inactive
O=c1c2c(O)cc(O)cc2oc2cc(O)cc(O)c12 | > 100 |  | 50 (≈ 13 µg/mL) |  | inactive | inactive
COc1cc(OC)c(C(c2ccccc2)c2c(O)cc(O)c3c(=O)c4ccc(O)cc4oc23)cc1OC (racemic) [listing 2 of 2 here] |  |  |  |  | inactive | inactive
COc1cc(OC)c(C(=O)c2ccccc2)cc1OC | > 100 |  | > 100 |  | inactive | inactive
COc1cc(OC)c(C(c2ccccc2)c2c(O)cc(O)c3c(=O)c4ccc(O)cc4oc23)cc1OC (stereo in doubt; (-)-2) [listing 2 of 2 here] |  |  |  |  | inactive | inactive
COc1cc(OC)c(C(c2ccccc2)c2c(O)cc(O)c3c(=O)c4ccccc4oc23)cc1OC (single isomer, unassigned; (-)) [listing 1 of 2 here] |  |  |  |  | inactive | inactive
NC[C@H]1O[C@H](O[C@H]2[C@H](O)[C@@H](O[C@H]3O[C@H](CO)[C@@H](O)[C@H](N)[C@H]3O)[C@H](N)C[C@@H]2N)[C@H](N)[C@@H](O)[C@@H]1O [BEKANAMYCIN] | 1.25 (≈ 0.604 µg/mL) |  | 1.25 (≈ 0.604 µg/mL) |  |  | 
COc1cc(OC)c(C(c2ccccc2)c2c(O)cc(O)c3c(=O)c4ccccc4oc23)cc1OC (single isomer, unassigned; (-)) [listing 2 of 2 here] |  | 50 (≈ 24.2 µg/mL) |  |  |  | 
COc1cc(OC)c(C(c2ccccc2)c2c(O)cc(O)c3c(=O)c4c(O)cc(O)cc4oc23)cc1OC (single isomer, unassigned; (-)) [listing 2 of 2 here] |  |  |  |  | inactive | inactive
COc1cc(OC)c(C(c2ccccc2)c2c(O)cc(O)c3c(=O)c4ccc(O)cc4oc23)cc1OC (stereo in doubt; (+)-2) [listing 1 of 2 here] |  |  |  |  | inactive | inactive
COc1cc(OC)c(C(c2ccccc2)c2c(O)cc(O)c3c(=O)c4ccc(O)cc4oc23)cc1OC (stereo in doubt; (+)-2) [listing 2 of 2 here] |  |  |  | 10 (≈ 5.01 µg/mL) |  | 

Second part, led by results:

MIC (Bacillus subtilis; [1]) [µM] | MIC (Staphylococcus aureus) [µM] | MIC (Staphylococcus aureus; [2]) [µM] | MIC (Bacillus subtilis) [µM] | Compound | Activity (Escherichia coli) | Activity (Klebsiella pneumoniae)
12.5 (≈ 6.26 µg/mL) |  |  |  | COc1cc(OC)c(C(c2ccccc2)c2c(O)cc(O)c3c(=O)c4ccc(O)cc4oc23)cc1OC (racemic) [listing 1 of 2 here] |  | 
> 100 |  | 100 (≈ 24.4 µg/mL) |  | O=c1c2ccc(O)cc2oc2cc(O)cc(O)c12 | inactive | inactive
> 100 |  | > 100 |  | COc1cc(OC)c2c(=O)c3c(O)cc(O)c(C(c4ccccc4)c4cc(OC)c(OC)cc4OC)c3oc2c1 (racemic) | inactive | inactive
> 100 |  | > 100 |  | COc1cc(OC)c2c(=O)c3c(O)cc(O)cc3oc2c1 | inactive | inactive
 |  | 10 (≈ 5.01 µg/mL) |  | COc1cc(OC)c(C(c2ccccc2)c2c(O)cc(O)c3c(=O)c4ccc(O)cc4oc23)cc1OC (stereo in doubt; (-)-2) [listing 1 of 2 here] |  | 
1.25 (≈ 0.437 µg/mL) |  | 1.25 (≈ 0.437 µg/mL) |  | CC1(C)S[C@@H]2[C@H](NC(=O)[C@H](N)c3ccccc3)C(=O)N2[C@H]1C(=O)O [AMPICILLIN] |  | 
> 100 |  | > 100 |  | COc1cc(OC)c(C(O)c2ccccc2)cc1OC (stereo not drawn) | inactive | inactive
> 100 | 25 (≈ 12.1 µg/mL) |  |  | COc1cc(OC)c(C(c2ccccc2)c2c(O)cc(O)c3c(=O)c4ccccc4oc23)cc1OC (racemic) [listing 2 of 2 here] |  | 
> 100 |  | > 100 |  | Oc1ccc(O)c(O)c1 | inactive | inactive
> 100 |  | 100 (≈ 22.8 µg/mL) |  | O=c1c2ccccc2oc2cc(O)cc(O)c12 | inactive | inactive
> 100 |  | > 100 |  | COc1cc(O)c2c(=O)c3c(OC)cc(OC)cc3oc2c1 | inactive | inactive
100 (≈ 51.7 µg/mL) |  | 12.5 (≈ 6.46 µg/mL) |  | COc1cc(OC)c(C(c2ccccc2)c2c(O)cc(O)c3c(=O)c4c(O)cc(O)cc4oc23)cc1OC (single isomer, unassigned; (-)) [listing 1 of 2 here] |  | 
 | 10 (≈ 5.17 µg/mL) |  | 50 (≈ 25.8 µg/mL) | COc1cc(OC)c(C(c2ccccc2)c2c(O)cc(O)c3c(=O)c4c(O)cc(O)cc4oc23)cc1OC (single isomer, unassigned; (+)) [listing 2 of 2 here] |  | 
> 100 |  | > 100 |  | COc1cc(OC)c2c(=O)c3c(O)cc(OC)c(C(c4ccccc4)c4cc(OC)c(OC)cc4OC)c3oc2c1 (racemic) | inactive | inactive
